Laboratory results taken from ChEMBL document CHEMBL4190364, “Design, synthesis and anti-HIV evaluation of novel diarylpyridine derivatives as potent HIV-1 NNRTIs” (Eur J Med Chem, 2017).

What was measured:
[1] = system: Human immunodeficiency virus 1; assay: Antiviral activity against HIV1 3B infected in human MT4 cells assessed as inhibition of virus-induced cytopathogenicity by measuring virus-induced syncytium formation by MTT assay; format: functional, organism-based; settings: Human immunodeficiency virus 1, 3B
Procedure, shortened: (§1)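 MT-4 cells, exponentially growing, spun 5 min at 220 g and resuspended at 6×10^5 cells/mL. Infected with virus stock at 100-300 CCID₅₀ (HIV-1 IIIB or HIV-2 ROD). Serial fivefold compound dilutions were tested in triplicate wells. Viability was read by MTT after 5 days at 540 and 690 nm, using the median OD of three wells.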

[2] = system: Human immunodeficiency virus 2; assay: Antiviral activity against HIV2 ROD infected in human MT4 cells assessed as inhibition of virus-induced cytopathogenicity by measuring virus-induced syncytium formation by MTT assay; format: functional, organism-based; settings: Human immunodeficiency virus 2, ISOLATE ROD
Procedure, shortened: as §1, with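 “three wells. EC₅₀ was taken as 50% inhibition of virus-induced syncytium formation.” for “three wells.”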

[3] = system: Human immunodeficiency virus 1; assay: Antiviral activity against HIV1 RES056 expressing reverse transcriptase K103N/Y181C double mutant infected in human MT4 cells assessed as inhibition of virus-induced cytopathogenicity by measuring virus-induced syncytium formation by MTT assay; format: functional, organism-based; settings: Human immunodeficiency virus 1, RES056, MT4
Procedure, shortened: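 MT-4 cells (exponentially growing, spun 5 min at 220 g, resuspended at 6×10^5 cells/mL) infected with 100-300 CCID₅₀ virus; serial fivefold compound dilutions added at start, triplicate wells, mock-infected set in parallel. Viability read by MTT reduction at 540 and 690 nm after 5 days; median OD of three wells; EC₅₀ = concentration inhibiting virus-induced syncytium formation by 50%.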

[4] = Cytotoxicity in mock-infected human MT4 cells assessed as reduction in cell viability by MTT assay; format: cell-based
Procedure, shortened: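 Mock-infected MT-4 cells were run in parallel with the infected series: 6×10^5 cells/mL, serial fivefold compound dilutions, triplicate wells. MTT viability was read 5 days later at 540/690 nm from the median OD of three wells. CC₅₀ is the concentration cutting OD540 of mock-infected controls by 50%.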

[5] = Selectivity index, ratio of CC50 for mock-infected human MT4 cells to EC50 for antiviral activity against HIV1 3B infected in human MT4 cells; format: toxicity, cell-based; settings: mock-infected (CC50) and HIV1 3B infected (EC50)
Procedure, shortened: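 SI is CC₅₀/EC₅₀. Both values come from parallel MTT readings on mock-infected and HIV-1 IIIB-infected (100-300 CCID₅₀) MT-4 cells, in triplicate wells with serial fivefold dilutions, read after 5 days.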

[6] = target: Human immunodeficiency virus type 1 reverse transcriptase (Human immunodeficiency virus 1, UniProt Q72547); assay: Inhibition of recombinant wild type HIV1 reverse transcriptase p66/p51 assessed as reduction in biotin-dUTP incorporation incubated for 40 mins using poly(rA) template and oligo(dT)16 primer by picogreen dye based spectrofluorometry
[7] = system: Human immunodeficiency virus 1; assay: Potency index, ratio of EC50 for nevirapine to EC50 for test compound for antiviral activity against HIV1 3B infected in human MT4 cells by MTT assay; format: functional
[8] = target: Human immunodeficiency virus type 1 reverse transcriptase (Human immunodeficiency virus 1) (UniProt Q72547); assay: Potency index, ratio of IC50 for nevirapine to IC50 for test compound for inhibition of recombinant wild type HIV1 reverse transcriptase p66/p51 incubated for 40 mins using poly(rA) template and oligo(dT)16 primer by picogreen dye based spectrofluorometry

Structure (SMILES)	EC50 [1] [µM]	EC50 [2] [µM]	EC50 [3] [µM]	CC50 [4] [µM]	selectivity ratio [5]	IC50 [6] [µM]	Ratio EC50 [7]	Ratio IC50 [8]
Cc1cc(Cl)cc(C)c1Oc1cnc([N+](=O)[O-])c(Nc2ccc(C#N)cc2)c1	1.41	> 317	> 317	> 317	> 171			
COc1cccc(OC)c1Oc1cnc(N)c(Nc2ccc(C#N)cc2)c1	35.7	> 345	> 345	> 345	> 10	146		
Cc1cc(Br)cc(C)c1Oc1cnc(N)c(Nc2ccc(C#N)cc2)c1	0.84	> 26.7	> 26.7	26.7	32	0.26		
Cc1cc(C#N)cc(C)c1Oc1cnc(N)c(Nc2ccc(C#N)cc2)c1	0.07	> 39.5	≥ 11.5	39.5	577	0.17		
Cc1cc(Br)cc(C)c1Oc1cnc([N+](=O)[O-])c(Nc2ccc(C#N)cc2)c1	4.41	> 285	> 285	> 285	> 64			
COc1cccc(OC)c1Oc1cnc([N+](=O)[O-])c(Nc2ccc(C#N)cc2)c1	> 319	> 319		> 319				
N#Cc1ccc(Nc2cc(Oc3c(Br)cc(Br)cc3Br)cnc2[N+](=O)[O-])cc1	0.79	> 220	> 220	> 220	> 277			
Cc1cccc(C)c1Oc1cnc([N+](=O)[O-])c(Nc2ccc(C#N)cc2)c1	2.03	> 347	> 347	> 347	> 171			
Cc1cc(C)c(Oc2cnc([N+](=O)[O-])c(Nc3ccc(C#N)cc3)c2)c(C)c1	0.29	> 334	> 334	> 334	> 1160			
Cc1cccc(C)c1Nc1cnc([N+](=O)[O-])c(Nc2ccc(C#N)cc2)c1	1.06	> 6.27	> 6.27	6.27	6			
Cc1ccnc2c1NC(=O)c1cccnc1N2C1CC1 [NEVIRAPINE]			> 15	> 15				
Cc1cc(C#N)cc(C)c1Oc1nc(Nc2ccc(C#N)cc2)nc(N)c1Br [ETRAVIRINE]				> 4.59				
Cc1cc(C)c(Nc2cnc([N+](=O)[O-])c(Nc3ccc(C#N)cc3)c2)c(C)c1	0.04	> 168	> 168	168	3960	0.65	6	
N#Cc1ccc(Nc2cc(Oc3c(Cl)cc(Cl)cc3Cl)cnc2N)cc1	0.26	≥ 57.7	> 179	179	680	0.16		
N#Cc1ccc(Nc2cc(Oc3c(Br)cc(Br)cc3Br)cnc2N)cc1	0.5	> 27.7	> 27.7	27.7	55	0.17		
Cc1cc(Cl)cc(C)c1Oc1cnc(N)c(Nc2ccc(C#N)cc2)c1	0.37	> 35.1	> 35.1	35.1	95	0.31		
O=C1Nc2ccc(Cl)cc2[C@@](C#CC2CC2)(C(F)(F)F)O1 [EFAVIRENZ]				> 6.34				
Cc1cc(Br)c(Oc2cnc(N)c(Nc3ccc(C#N)cc3)c2)c(Br)c1	0.07	> 264	> 264	> 264	> 3800	0.05		45
Cc1cc(Br)c(Oc2cnc([N+](=O)[O-])c(Nc3ccc(C#N)cc3)c2)c(Br)c1	0.05	> 84.3	> 84.3	84.3	1680	0.28		
Cc1cc(C)c(Oc2cnc(N)c(Nc3ccc(C#N)cc3)c2)c(C)c1	0.14	> 32.1	> 32.1	32.1	227	0.09		
N#Cc1ccc(Nc2cc(Oc3c(F)cc(F)cc3F)cnc2[N+](=O)[O-])cc1	1.01	> 324	> 324	> 324	> 320			
N#Cc1ccc(Nc2cc(Oc3c(Cl)cc(Cl)cc3Cl)cnc2[N+](=O)[O-])cc1	0.31	> 287	> 287	> 287	> 924			
Cc1cccc(C)c1Oc1cnc(N)c(Nc2ccc(C#N)cc2)c1	0.6	> 378	> 378	> 378	> 628	0.91		
Cc1cn([C@H]2C[C@H](N=[N+]=[N-])[C@@H](CO)O2)c(=O)[nH]c1=O [ZIDOVUDINE]	0.006			> 7.48	> 1290			
Cc1cc(C#N)cc(C)c1Oc1cnc([N+](=O)[O-])c(Nc2ccc(C#N)cc2)c1	4.12	> 324	> 324	> 324	> 79			
